Reference: ChEMBL document CHEMBL1949561, “Synthesis and triplex-forming ability of oligonucleotides bearing 1-substituted 1H-1,2,3-triazole nucleobases” (Bioorg Med Chem, 2011)

Columns and labels:
Assay type in all cases: nucleic-acid assay
[1] = test system: Nucleic Acid; assay: Binding affinity to5'-GCTAAAAAGACAGAGAGATCG-3'/5'- CGATCTCTCTGTCTTTTTAGC-3' double stranded DNA assessed as melting temperature at 1.5 uM in sodium phosphate buffer at pH 7 by UV spectrophotometric analysis
Procedure, shortened: (§1)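 UV melting of triplexes between each modified TFO and the 21-bp duplex target, in 7 mM sodium phosphate buffer (pH 7.0), 140 mM KCl and 10 mM MgCl₂. Each oligonucleotide at 1.5 µM final. Absorbance followed at 260 nm from 5 °C to 85 °C, scanned at 0.5 °C/min, to give Tm.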

[2] = test system: Nucleic Acid; assay: Binding affinity to 5'-GCTAAAAAGATAGAGAGATCG-3'/5'- CGATCTCTCTATCTTTTTAGC-3' double stranded DNA assessed as melting temperature at 1.5 uM in sodium phosphate buffer at pH 7 by UV spectrophotometric analysis; procedure, shortened: as §1
[3] = test system: Nucleic Acid; assay: Binding affinity to 5'-GCTAAAAAGAAAGAGAGATCG-3'/5'- CGATCTCTCTTTCTTTTTAGC-3' double stranded DNA assessed as melting temperature at 1.5 uM in sodium phosphate buffer at pH 7 by UV spectrophotometric analysis; procedure, shortened: as §1
[4] = test system: Nucleic Acid; assay: Binding affinity to 5'-GCTAAAAAGAGAGAGAGATCG-3'/5'- CGATCTCTCTCTCTTTTTAGC-3' double stranded DNA assessed as melting temperature at 1.5 uM in sodium phosphate buffer at pH 7 by UV spectrophotometric analysis; procedure, shortened: as §1

Row | Structure (SMILES) | Tm [1] [°C] | Tm [2] [°C] | Tm [3] [°C] | Tm [4] [°C]
1 | Cc1cn([C@H]2C[C@H](OP(=O)(O)OC[C@H]3O[C@@H](n4cc(C)c(=O)[nH]c4=O)C[C@@H]3OP(=O)(O)OC[C@H]3O[C@@H](n4cc(C)c(N)nc4=O)C[C@@H]3OP(=O)(O)OC[C@H]3O[C@@H](n4cc(C)c(=O)[nH]c4=O)C[C@@H]3OP(=O)(O)OC[C@H]3O[C@@H](n4cc(C)c(N)nc4=O)C[C@@H]3OP(=O)(O)OC[C@H]3O[C@@H](n4cc(C)c(=O)[nH]c4=O)C[C@@H]3OP(=O)(O)OC[C@H]3O[C@@H](c4cn(-c5ccccc5C(=O)O)nn4)C[C@@H]3OP(=O)(O)OC[C@H]3O[C@@H](n4cc(C)c(=O)[nH]c4=O)C[C@@H]3OP(=O)(O)OC[C@H]3O[C@@H](n4cc(C)c(N)nc4=O)C[C@@H]3OP(=O)(O)OC[C@H]3O[C@@H](n4cc(C)c(=O)[nH]c4=O)C[C@@H]3OP(=O)(O)OC[C@H]3O[C@@H](n4cc(C)c(=O)[nH]c4=O)C[C@@H]3OP(=O)(O)OC[C@H]3O[C@@H](n4cc(C)c(=O)[nH]c4=O)C[C@@H]3OP(=O)(O)OC[C@H]3O[C@@H](n4cc(C)c(=O)[nH]c4=O)C[C@@H]3OP(=O)(O)OC[C@H]3O[C@@H](n4cc(C)c(=O)[nH]c4=O)C[C@@H]3O)[C@@H](COP(=O)(O)O[C@H]3C[C@H](n4cc(C)c(=O)[nH]c4=O)O[C@@H]3CO)O2)c(=O)nc1N | 17 | 15 | < 10 | 12
2 | Cc1cn([C@H]2C[C@H](OP(=O)(O)OC[C@H]3O[C@@H](n4cc(C)c(=O)[nH]c4=O)C[C@@H]3OP(=O)(O)OC[C@H]3O[C@@H](n4cc(C)c(N)nc4=O)C[C@@H]3OP(=O)(O)OC[C@H]3O[C@@H](n4cc(C)c(=O)[nH]c4=O)C[C@@H]3OP(=O)(O)OC[C@H]3O[C@@H](n4cc(C)c(N)nc4=O)C[C@@H]3OP(=O)(O)OC[C@H]3O[C@@H](n4cc(C)c(=O)[nH]c4=O)C[C@@H]3OP(=O)(O)OC[C@H]3O[C@@H](c4cn(C5CCCCC5)nn4)C[C@@H]3OP(=O)(O)OC[C@H]3O[C@@H](n4cc(C)c(=O)[nH]c4=O)C[C@@H]3OP(=O)(O)OC[C@H]3O[C@@H](n4cc(C)c(N)nc4=O)C[C@@H]3OP(=O)(O)OC[C@H]3O[C@@H](n4cc(C)c(=O)[nH]c4=O)C[C@@H]3OP(=O)(O)OC[C@H]3O[C@@H](n4cc(C)c(=O)[nH]c4=O)C[C@@H]3OP(=O)(O)OC[C@H]3O[C@@H](n4cc(C)c(=O)[nH]c4=O)C[C@@H]3OP(=O)(O)OC[C@H]3O[C@@H](n4cc(C)c(=O)[nH]c4=O)C[C@@H]3OP(=O)(O)OC[C@H]3O[C@@H](n4cc(C)c(=O)[nH]c4=O)C[C@@H]3O)[C@@H](COP(=O)(O)O[C@H]3C[C@H](n4cc(C)c(=O)[nH]c4=O)O[C@@H]3CO)O2)c(=O)nc1N | 20 | 12 | < 10 | < 10
3 | Cc1cn([C@H]2C[C@H](OP(=O)(O)OC[C@H]3O[C@@H](n4cc(C)c(=O)[nH]c4=O)C[C@@H]3OP(=O)(O)OC[C@H]3O[C@@H](n4cc(C)c(N)nc4=O)C[C@@H]3OP(=O)(O)OC[C@H]3O[C@@H](n4cc(C)c(=O)[nH]c4=O)C[C@@H]3OP(=O)(O)OC[C@H]3O[C@@H](n4cc(C)c(N)nc4=O)C[C@@H]3OP(=O)(O)OC[C@H]3O[C@@H](n4cc(C)c(=O)[nH]c4=O)C[C@@H]3OP(=O)(O)OC[C@H]3O[C@@H](c4cn(-c5cccc(CO)c5)nn4)C[C@@H]3OP(=O)(O)OC[C@H]3O[C@@H](n4cc(C)c(=O)[nH]c4=O)C[C@@H]3OP(=O)(O)OC[C@H]3O[C@@H](n4cc(C)c(N)nc4=O)C[C@@H]3OP(=O)(O)OC[C@H]3O[C@@H](n4cc(C)c(=O)[nH]c4=O)C[C@@H]3OP(=O)(O)OC[C@H]3O[C@@H](n4cc(C)c(=O)[nH]c4=O)C[C@@H]3OP(=O)(O)OC[C@H]3O[C@@H](n4cc(C)c(=O)[nH]c4=O)C[C@@H]3OP(=O)(O)OC[C@H]3O[C@@H](n4cc(C)c(=O)[nH]c4=O)C[C@@H]3OP(=O)(O)OC[C@H]3O[C@@H](n4cc(C)c(=O)[nH]c4=O)C[C@@H]3O)[C@@H](COP(=O)(O)O[C@H]3C[C@H](n4cc(C)c(=O)[nH]c4=O)O[C@@H]3CO)O2)c(=O)nc1N | 23 | 14 | < 10 | < 10
4 | Cc1cn([C@H]2C[C@H](OP(=O)(O)OC[C@H]3O[C@@H](n4cc(C)c(=O)[nH]c4=O)C[C@@H]3OP(=O)(O)OC[C@H]3O[C@@H](n4cc(C)c(N)nc4=O)C[C@@H]3OP(=O)(O)OC[C@H]3O[C@@H](n4cc(C)c(=O)[nH]c4=O)C[C@@H]3OP(=O)(O)OC[C@H]3O[C@@H](n4cc(C)c(N)nc4=O)C[C@@H]3OP(=O)(O)OC[C@H]3O[C@@H](n4cc(C)c(=O)[nH]c4=O)C[C@@H]3OP(=O)(O)OC[C@H]3O[C@@H](c4cn(-c5ccc(N)cc5)nn4)C[C@@H]3OP(=O)(O)OC[C@H]3O[C@@H](n4cc(C)c(=O)[nH]c4=O)C[C@@H]3OP(=O)(O)OC[C@H]3O[C@@H](n4cc(C)c(N)nc4=O)C[C@@H]3OP(=O)(O)OC[C@H]3O[C@@H](n4cc(C)c(=O)[nH]c4=O)C[C@@H]3OP(=O)(O)OC[C@H]3O[C@@H](n4cc(C)c(=O)[nH]c4=O)C[C@@H]3OP(=O)(O)OC[C@H]3O[C@@H](n4cc(C)c(=O)[nH]c4=O)C[C@@H]3OP(=O)(O)OC[C@H]3O[C@@H](n4cc(C)c(=O)[nH]c4=O)C[C@@H]3OP(=O)(O)OC[C@H]3O[C@@H](n4cc(C)c(=O)[nH]c4=O)C[C@@H]3O)[C@@H](COP(=O)(O)O[C@H]3C[C@H](n4cc(C)c(=O)[nH]c4=O)O[C@@H]3CO)O2)c(=O)nc1N | 23 | 18 | 12 | < 10
5 | CC(=O)NCCn1cc([C@H]2C[C@H](OP(=O)(O)OC[C@H]3O[C@@H](n4cc(C)c(=O)[nH]c4=O)C[C@@H]3OP(=O)(O)OC[C@H]3O[C@@H](n4cc(C)c(N)nc4=O)C[C@@H]3OP(=O)(O)OC[C@H]3O[C@@H](n4cc(C)c(=O)[nH]c4=O)C[C@@H]3OP(=O)(O)OC[C@H]3O[C@@H](n4cc(C)c(=O)[nH]c4=O)C[C@@H]3OP(=O)(O)OC[C@H]3O[C@@H](n4cc(C)c(=O)[nH]c4=O)C[C@@H]3OP(=O)(O)OC[C@H]3O[C@@H](n4cc(C)c(=O)[nH]c4=O)C[C@@H]3OP(=O)(O)OC[C@H]3O[C@@H](n4cc(C)c(=O)[nH]c4=O)C[C@@H]3O)[C@@H](COP(=O)(O)O[C@H]3C[C@H](n4cc(C)c(=O)[nH]c4=O)O[C@@H]3COP(=O)(O)O[C@H]3C[C@H](n4cc(C)c(N)nc4=O)O[C@@H]3COP(=O)(O)O[C@H]3C[C@H](n4cc(C)c(=O)[nH]c4=O)O[C@@H]3COP(=O)(O)O[C@H]3C[C@H](n4cc(C)c(N)nc4=O)O[C@@H]3COP(=O)(O)O[C@H]3C[C@H](n4cc(C)c(=O)[nH]c4=O)O[C@@H]3COP(=O)(O)O[C@H]3C[C@H](n4cc(C)c(N)nc4=O)O[C@@H]3COP(=O)(O)O[C@H]3C[C@H](n4cc(C)c(=O)[nH]c4=O)O[C@@H]3CO)O2)nn1 | 20 | 14 | 14 | < 10
6 | Cc1cn([C@H]2C[C@H](OP(=O)(O)OC[C@H]3O[C@@H](n4cc(C)c(=O)[nH]c4=O)C[C@@H]3OP(=O)(O)OC[C@H]3O[C@@H](n4cc(C)c(N)nc4=O)C[C@@H]3OP(=O)(O)OC[C@H]3O[C@@H](n4cc(C)c(=O)[nH]c4=O)C[C@@H]3OP(=O)(O)OC[C@H]3O[C@@H](n4cc(C)c(N)nc4=O)C[C@@H]3OP(=O)(O)OC[C@H]3O[C@@H](n4cc(C)c(=O)[nH]c4=O)C[C@@H]3OP(=O)(O)OC[C@H]3O[C@@H](c4cn(-c5ccccc5O)nn4)C[C@@H]3OP(=O)(O)OC[C@H]3O[C@@H](n4cc(C)c(=O)[nH]c4=O)C[C@@H]3OP(=O)(O)OC[C@H]3O[C@@H](n4cc(C)c(N)nc4=O)C[C@@H]3OP(=O)(O)OC[C@H]3O[C@@H](n4cc(C)c(=O)[nH]c4=O)C[C@@H]3OP(=O)(O)OC[C@H]3O[C@@H](n4cc(C)c(=O)[nH]c4=O)C[C@@H]3OP(=O)(O)OC[C@H]3O[C@@H](n4cc(C)c(=O)[nH]c4=O)C[C@@H]3OP(=O)(O)OC[C@H]3O[C@@H](n4cc(C)c(=O)[nH]c4=O)C[C@@H]3OP(=O)(O)OC[C@H]3O[C@@H](n4cc(C)c(=O)[nH]c4=O)C[C@@H]3O)[C@@H](COP(=O)(O)O[C@H]3C[C@H](n4cc(C)c(=O)[nH]c4=O)O[C@@H]3CO)O2)c(=O)nc1N | 25 | 15 | 17 | < 10
7 | Cc1cn([C@H]2C[C@H](OP(=O)(O)OC[C@H]3O[C@@H](n4cc(C)c(=O)[nH]c4=O)C[C@@H]3OP(=O)(O)OC[C@H]3O[C@@H](n4cc(C)c(N)nc4=O)C[C@@H]3OP(=O)(O)OC[C@H]3O[C@@H](n4cc(C)c(=O)[nH]c4=O)C[C@@H]3OP(=O)(O)OC[C@H]3O[C@@H](n4cc(C)c(N)nc4=O)C[C@@H]3OP(=O)(O)OC[C@H]3O[C@@H](n4cc(C)c(=O)[nH]c4=O)C[C@@H]3OP(=O)(O)OC[C@H]3O[C@@H](c4cn(-c5cccc(C(=O)O)c5)nn4)C[C@@H]3OP(=O)(O)OC[C@H]3O[C@@H](n4cc(C)c(=O)[nH]c4=O)C[C@@H]3OP(=O)(O)OC[C@H]3O[C@@H](n4cc(C)c(N)nc4=O)C[C@@H]3OP(=O)(O)OC[C@H]3O[C@@H](n4cc(C)c(=O)[nH]c4=O)C[C@@H]3OP(=O)(O)OC[C@H]3O[C@@H](n4cc(C)c(=O)[nH]c4=O)C[C@@H]3OP(=O)(O)OC[C@H]3O[C@@H](n4cc(C)c(=O)[nH]c4=O)C[C@@H]3OP(=O)(O)OC[C@H]3O[C@@H](n4cc(C)c(=O)[nH]c4=O)C[C@@H]3OP(=O)(O)OC[C@H]3O[C@@H](n4cc(C)c(=O)[nH]c4=O)C[C@@H]3O)[C@@H](COP(=O)(O)O[C@H]3C[C@H](n4cc(C)c(=O)[nH]c4=O)O[C@@H]3CO)O2)c(=O)nc1N | 22 | 15 | < 10 | < 10
